Assay outcomes as filed in PubChem.
Only some compounds are listed: those with a hit (about 6.9% of all), similar ones and a draw of the others.
Pyk2 oligo antag = antagonists of human Pyk2 oligomerization; Q293 cells, Pyk2 FERM NanoBiT luminescence; stronger effect = lower value; 99,000 compounds, 0.83% hits; Q14289; AID 1347419; z-score (the deposit names both 25 µM and 10 µM);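 active means Z-score of -3 or lower, scaled per plate to the spread of control and sample wells; inactive means z-score above -3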;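 further: negative z-score means lost luminescence so less FERM oligomerization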
Target sequence (Q14289 whole entry, looked up): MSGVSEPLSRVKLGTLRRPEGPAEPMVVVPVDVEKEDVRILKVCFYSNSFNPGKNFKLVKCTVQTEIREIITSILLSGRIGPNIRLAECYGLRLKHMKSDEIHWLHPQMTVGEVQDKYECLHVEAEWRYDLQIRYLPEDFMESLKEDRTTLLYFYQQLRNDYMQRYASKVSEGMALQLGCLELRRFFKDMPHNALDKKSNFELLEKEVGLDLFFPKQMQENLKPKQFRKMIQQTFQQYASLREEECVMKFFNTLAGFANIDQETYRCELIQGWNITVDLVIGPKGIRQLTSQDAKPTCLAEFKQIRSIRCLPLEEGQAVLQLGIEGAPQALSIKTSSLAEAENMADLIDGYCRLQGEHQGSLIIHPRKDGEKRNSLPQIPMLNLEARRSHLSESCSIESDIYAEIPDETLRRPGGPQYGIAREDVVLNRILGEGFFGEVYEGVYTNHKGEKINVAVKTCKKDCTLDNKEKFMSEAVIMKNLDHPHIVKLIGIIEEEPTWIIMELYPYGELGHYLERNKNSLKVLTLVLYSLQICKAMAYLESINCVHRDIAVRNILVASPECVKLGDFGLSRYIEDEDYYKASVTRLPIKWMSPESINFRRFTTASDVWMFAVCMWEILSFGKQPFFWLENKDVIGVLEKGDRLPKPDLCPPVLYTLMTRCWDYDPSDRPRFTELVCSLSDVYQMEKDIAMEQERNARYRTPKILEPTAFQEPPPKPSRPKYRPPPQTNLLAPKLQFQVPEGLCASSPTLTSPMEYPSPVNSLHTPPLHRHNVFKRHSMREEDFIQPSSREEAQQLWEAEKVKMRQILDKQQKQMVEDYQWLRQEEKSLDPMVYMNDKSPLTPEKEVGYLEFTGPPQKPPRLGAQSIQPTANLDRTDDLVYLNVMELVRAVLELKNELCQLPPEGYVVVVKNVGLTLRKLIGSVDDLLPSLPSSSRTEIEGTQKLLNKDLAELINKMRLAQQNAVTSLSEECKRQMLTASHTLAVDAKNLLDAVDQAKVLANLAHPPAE
tolC growth inh = growth inhibitors of E. coli BW25113 tolC mutant; AID 573; 65,000 compounds, 2.2% hits; OD615; growth inhibition, % at 10 µM (by protocol);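 active means growth inhibition at or above a cutoff equal to the mean over every tested compound plus 3 SD, cut at about 60% in these data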;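 further: growth measured after 20 h incubation at 37 °C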
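signal = optical density read at 615 nm | test system = E. coli ΔtolC::kan strain BW25113 | timing = 20 h compound exposure of bacteria at 37 °C | buffer or medium = LB medium plus 50 µg/mL kanamycin | compound dosing = 10 µM final, single dose | evaluation = % inhibition of E. coli growth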
PostGolgi yeast = growth inhibition of a yeast mutant, post-Golgi transport screen; AID 739; post-Golgi transport phenotypic cell assay; 98,000 compounds, 0.9% hits; inhibition, % at 10 µM;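 further: yeast cells grown in 1536-well plates; yeast grown about 18 h at 30C before absorbance read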
PostGolgi ctrl = growth of the yeast control strain, post-Golgi counter-screen | 98,000 compounds, 5% hits | AID 738 | inhibition, % at 10 µM | efflux-deficient yeast background strain, growth absorbance A615, 16 h
Candida biofilm = kills Candida albicans biofilms | inhibition, % at 6 µM | AID 834 | 85,000 compounds, 0.14% hits | C. albicans biofilm + clotrimazole, Alamar Blue;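 active means inhibition above 20%; inactive means inhibition below 20%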;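 further: preformed 24 hr biofilms exposed to compound for 48 hr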
FAK inh = inhibitors of human focal adhesion kinase; Q05397; biochemical FAK kinase activity assay; inhibition, %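 (tested at 7 µM)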; 97,000 compounds, 0.84% hits; in the data active means inhibition above about 19%
Of the large screens only hits and unclear results are named; the others gave an inactive call. Unless noted, no stated cut-off is given here; in the data, active means inhibition above about 30%; inactive means the rest.

O=c1c(-c2nc3ccccc3s2)cccn1Cc1ccccc1	none (no result: tolC growth inh, Candida biofilm)
Cn1nc(C(F)(F)F)c(C#N)c1N1CCN(c2ccccc2)CC1	PostGolgi ctrl 72 (no result: tolC growth inh)
COc1ccc(-n2c(SCC(=O)NCCC(C)C)nc3ccsc3c2=O)cc1	none (no result: tolC growth inh)
COc1ccccc1N1CCN(C(=O)COc2ccc(Cl)cc2Br)CC1	PostGolgi ctrl 68
CCc1nc(NCC2CCCO2)c2oc3ccccc3c2n1 (centres undefined)	none
CCc1ccc(OCC(=O)N2CCN=C2c2ccccc2)cc1	none (no result: tolC growth inh)
COC(=O)N1CCN(c2ccc(Cl)c(Cl)c2)CC1	none
O=C1C2CCCN2C(c2ccccc2)N1c1ccc(F)cc1 (centres undefined)	none (no result: Pyk2 oligo antag)
OCCCc1nc2n(n1)C(c1cccs1)C=C(c1ccc(Br)cc1)N2 (centres undefined)	none (no result: Pyk2 oligo antag, tolC growth inh)
Cc1ccc2cc(C)c(SCC#N)nc2c1	PostGolgi yeast 31
Cc1nn(C(C)(C)C)c(OC(=O)c2ccc3c(c2)OCO3)c1S(=O)(=O)c1ccccc1	PostGolgi ctrl 37
CC1=[N+]([O-])C(C)(C)C(C)N(O)C1=O (centres undefined)	none
O=C(Nc1ccc(Cl)cn1)c1ccc(-c2cc(Cl)ccc2Cl)o1	none (no result: Pyk2 oligo antag, tolC growth inh, Candida biofilm)
COCc1nc2ccccc2n1Cc1ccccc1	none
CCn1c(SCC(=O)Nc2nc(-c3ccc(C)cc3)cs2)nnc1-c1ccccc1O	tolC growth inh 84, PostGolgi yeast 69, PostGolgi ctrl 76
O=C(c1ccc(F)cc1)N1CCCCC(Sc2nnnn2-c2ccccc2)C1=O (centres undefined)	PostGolgi ctrl 45 (no result: tolC growth inh)
COc1ccc(S(=O)(=O)N2CCN(c3c(C)cccc3C)CC2)cc1OC	PostGolgi ctrl 31 (no result: Pyk2 oligo antag)
Cc1cccc(NC(=S)NNC(=O)Cc2ccccc2)c1	none (no result: tolC growth inh, PostGolgi yeast, PostGolgi ctrl, Candida biofilm, FAK inh)
CCC1(C)Cc2ccccc2-c2nc(NCCO)n(-c3ccc(C)cc3)c(=O)c21 (centres undefined)	PostGolgi ctrl 35 (no result: tolC growth inh)
Cc1cc(NC(=O)CN2CCC(n3nnc4cc(C(F)(F)F)ccc43)CC2)no1	none
Cc1ccccc1C(=O)Nc1cccc(C#N)c1	none (no result: tolC growth inh, PostGolgi yeast, PostGolgi ctrl)
CC(=NC1CC1)c1c(-c2ccccc2)[nH]n(-c2nc3ccccc3s2)c1=O	PostGolgi ctrl 36 (no result: tolC growth inh, Candida biofilm)
O=C(CC1C(=O)NCCN1C(=O)Nc1ccccc1)Nc1cccc(C(F)(F)F)c1 (centres undefined)	Pyk2 oligo antag -3.2
Cc1cc(C(=O)Cn2nnc(-c3ccc(Cl)cc3)n2)c(C)n1CC1CCCO1 (centres undefined)	PostGolgi ctrl 33
O=C1CC(c2ccc3c(c2)OCO3)CN1 (centres undefined)	none
CC(=O)c1cccc(NC(=O)CCS(=O)(=O)c2cccc3nsnc23)c1	PostGolgi ctrl 33 (no result: tolC growth inh)
CC(NC(=O)c1ccc(CS(=O)(=O)c2cccc(C(F)(F)F)c2)o1)c1ccc2c(c1)OCCO2 (centres undefined)	PostGolgi yeast 37 (no result: tolC growth inh)
CCOc1ccc(OCC)c(NC(=O)CSc2nc3cccnc3n2C)c1	none (no result: Pyk2 oligo antag, PostGolgi yeast, PostGolgi ctrl, Candida biofilm, FAK inh)
Nc1nc2n(n1)C(c1ccccc1Cl)CC(c1ccc(F)cc1)N2 (centres undefined)	none (no result: Pyk2 oligo antag)
CCOc1cc(/C=C(\C#N)c2[nH]nc(N)c2C#N)ccc1O	Pyk2 oligo antag -3.1 (no result: tolC growth inh)
Cc1cc(=O)[nH]c(SC/C=C/c2ccccc2)n1	none
COc1ccc(S(=O)(=O)NC(CC(=O)NCc2ccco2)C(C)C)cc1 (centres undefined)	PostGolgi ctrl 38 (no result: Candida biofilm)
Cc1ccc(-c2csc3nnc(SCC(=O)Nc4nsc(-c5ccccc5)n4)n23)cc1	PostGolgi ctrl 41
CCc1nc(Nc2ccc3c(c2)OCCO3)c2oc3ccccc3c2n1	Pyk2 oligo antag -3.4 (no result: tolC growth inh)
COc1ccc(N2CCN(CC(O)COc3ccc4c(c3)CCC4)CC2)cc1 (centres undefined)	PostGolgi ctrl 38 (no result: tolC growth inh)
CC(=O)Nc1ccc(S(=O)(=O)Nc2nc3ccccc3s2)cc1	none (no result: tolC growth inh)
CC1CCCCN1CCNC(=O)Cn1nc(-c2ccccc2)ccc1=O (centres undefined)	PostGolgi yeast 39 (no result: FAK inh)
COCCn1nnnc1C(C(C)C)N(Cc1cccnc1)Cc1cc2cc(OC)ccc2[nH]c1=O (centres undefined)	none
CC1CCN(CCNC(=O)CCS(=O)(=O)c2ccc(Br)cc2)CC1	none (no result: FAK inh)
N#C/C(=C\c1cn(-c2ccccc2)nc1-c1ccccc1)S(=O)(=O)c1ccccc1	none (no result: tolC growth inh, PostGolgi yeast, PostGolgi ctrl, Candida biofilm, FAK inh)
O=S(=O)(c1ccccc1)N1CCSC1c1ccco1 (centres undefined)	none
O=C1C2ON(c3ccc(Br)cc3)C(c3cccnc3)C2C(=O)N1C1CCCCC1 (centres undefined)	PostGolgi yeast 102, PostGolgi ctrl 85 (no result: Candida biofilm)
COc1ccc2nc(COC(=O)c3ccco3)c(C(C)=O)[n+]([O-])c2c1	none
COc1ccc(/C(O)=C2\C(=O)C(=O)N(CC3CCCO3)C2c2cc(OC)ccc2OC)cc1 (centres undefined)	tolC growth inh 100
Cc1ccc(OCC(=O)N2CCN(c3nnc(-c4ccc(C)cc4)c4ccccc34)CC2)cc1	PostGolgi ctrl 71 (no result: tolC growth inh)
CCOC(=O)c1ccccc1NS(=O)(=O)c1ccc(C)cc1	none (no result: tolC growth inh)
Cc1c(C(=O)NCc2ccc3c(c2)OCO3)oc2ccc(S(=O)(=O)N3CCC(C)CC3)cc12	none
COc1ccc(CCNC(=S)Nc2cccc(C)c2)cc1	none (no result: tolC growth inh)
COc1ccc(-c2nc3ccccc3n2Cc2ccc(C)cc2)cc1	PostGolgi yeast 31, PostGolgi ctrl 43 (no result: tolC growth inh)
COCC(=O)/C=C1\Sc2ccccc2N1C	PostGolgi ctrl 36
CCOC(=O)c1c(NS(=O)(=O)Cc2ccccc2)sc2c1CCCC2	PostGolgi ctrl 36 (no result: tolC growth inh)
O=C(Nc1ccc(S(=O)(=O)N2CCc3ccccc32)cc1)c1ccc2c(c1)OCO2	PostGolgi ctrl 37
Cc1ccccc1C(=O)c1cccn1CC(=O)O	none (no result: Candida biofilm)
Oc1cnn(-c2ccccc2)c1	PostGolgi ctrl 32 (no result: Candida biofilm)
Cc1ccc(C)n1N1C(=O)/C(=C\c2ccc(Cl)cc2)SC1=S	PostGolgi yeast 40, PostGolgi ctrl 39 (no result: tolC growth inh)
CCOC(=O)c1ccccc1NS(=O)(=O)c1ccccc1	PostGolgi ctrl 37
c1ccc(OCc2nn3c(Cn4cnc5ccccc54)nnc3s2)cc1	PostGolgi ctrl 42
COc1ccccc1N1CCN(C(=O)COc2ccc(C)cc2Br)CC1	tolC growth inh 70, PostGolgi ctrl 35
Cc1ccn2c(NCc3ccc4c(c3)OCO4)c(-c3ccc(O)cc3)nc2c1	PostGolgi ctrl 36 (no result: tolC growth inh, Candida biofilm)
CCOC(=O)N1CCc2c(sc(NC(=O)c3ccc(Cl)s3)c2C(N)=O)C1	tolC growth inh 73 (no result: Pyk2 oligo antag, Candida biofilm, FAK inh)
c1ccc(-c2nc(N3CCCCCC3)nc(-n3ccnc3)n2)cc1	tolC growth inh 98, PostGolgi yeast 62, PostGolgi ctrl 72
Cc1ccc(-c2c3c(=O)n(C)c(=O)n(C)c3c3nnc4ccccc4n23)cc1	none (no result: Pyk2 oligo antag, PostGolgi yeast, PostGolgi ctrl)
CCOc1cc(-c2c(C#N)c(N)nc3c2CCCC3C)ccc1O (centres undefined)	Pyk2 oligo antag -3.1, tolC growth inh 86, PostGolgi ctrl 38
COc1ccc(-n2ccnc2SCC(=O)Nc2ccccc2)cc1	PostGolgi ctrl 37
COc1ccc(N2CCN(C(=O)CSc3nnc4nc(C)cc(C)n34)CC2)cc1	none (no result: PostGolgi yeast, PostGolgi ctrl)
OC(COc1ccc2c(c1)CCC2)CN1CCN(c2ccccc2F)CC1 (centres undefined)	none
COc1nc(NC23CC4CC(CC(C4)C2)C3)nc(OC)n1	PostGolgi ctrl 34 (no result: Candida biofilm)
CCCCOC(=O)Nc1cc(C(=O)OC)ccc1C(=O)OC	tolC growth inh 67 (no result: FAK inh)
Cc1cc(-c2nn3c(-c4ccccc4)nnc3s2)c2ccccc2n1	none
O=C(CCN1CCOCC1)c1ccccc1	none (no result: tolC growth inh)
